Compound activity (PubChem)
XBP1 UPR activ – activators of adaptive arm of unfolded protein response (XBP1); CHO-XBP1 luciferase reporter, IRE1-XBP1 UPR activation, luminescence; percent of tunicamycin response, DMSO as zero; activation, % at 20 µM; actives 0.33% (n = 330,000);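 active = versus positive control, 20 µM dose yields 30% or more activation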
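Material: CHO-XBP1 cells stably carrying IRE1-XBP1-driven luciferase reporter | Medium: F12 with 10% serum | Compound dosing: 20 µM single concentration, DMSO 1% | Incubation: Overnight seeding at 37 °C, 6 h compound treatment at 37 °C | Detection: Steady-Glo luminescence read | Read-out basis: % activation of reporter signal versus tunicamycin and DMSO controls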
Mdm2-MdmX inh – inhibitors of human Mdm2/MdmX interaction. actives 3% (n = 330,000). inhibition, % at 8 µM. AID 485346. SaOS-2 split-luciferase Mdm2/MdmX complementation, luminescence;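 active = inhibition of at least 50% at 8 µM in the primary screen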
Target sequence (O15151 whole entry, looked up): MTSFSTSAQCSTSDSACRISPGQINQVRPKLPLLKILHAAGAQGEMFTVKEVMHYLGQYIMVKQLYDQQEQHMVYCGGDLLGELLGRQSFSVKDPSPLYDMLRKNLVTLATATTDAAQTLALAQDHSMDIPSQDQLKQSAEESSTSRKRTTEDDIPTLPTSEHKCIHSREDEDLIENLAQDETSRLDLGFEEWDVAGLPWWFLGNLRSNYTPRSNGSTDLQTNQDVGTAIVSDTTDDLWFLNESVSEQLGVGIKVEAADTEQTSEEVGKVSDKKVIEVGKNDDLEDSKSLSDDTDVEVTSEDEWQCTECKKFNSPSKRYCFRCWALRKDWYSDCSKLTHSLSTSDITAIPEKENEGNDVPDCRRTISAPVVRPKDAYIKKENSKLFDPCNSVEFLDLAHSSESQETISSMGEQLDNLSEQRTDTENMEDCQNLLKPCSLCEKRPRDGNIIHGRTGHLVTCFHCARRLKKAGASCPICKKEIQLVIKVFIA
Target sequence (Q00987 whole entry, looked up): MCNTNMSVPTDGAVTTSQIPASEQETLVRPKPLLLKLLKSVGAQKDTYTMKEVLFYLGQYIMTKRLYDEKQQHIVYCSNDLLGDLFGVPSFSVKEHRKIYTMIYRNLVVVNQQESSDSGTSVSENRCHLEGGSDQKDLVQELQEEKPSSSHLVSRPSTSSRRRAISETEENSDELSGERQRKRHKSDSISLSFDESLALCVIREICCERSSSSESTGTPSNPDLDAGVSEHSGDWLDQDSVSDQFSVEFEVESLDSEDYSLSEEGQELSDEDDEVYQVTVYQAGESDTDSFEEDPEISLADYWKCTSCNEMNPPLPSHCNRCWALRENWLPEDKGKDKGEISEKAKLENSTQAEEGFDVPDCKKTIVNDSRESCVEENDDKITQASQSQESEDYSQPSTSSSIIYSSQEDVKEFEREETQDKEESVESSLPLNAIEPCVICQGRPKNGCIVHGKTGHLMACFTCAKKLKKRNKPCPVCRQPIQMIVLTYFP
CSC inhib – blocks cancer stem cells. cancer stem cell-like cells viability, luminescence. inhibition, % at 7.5 µM. actives 1.1% (n = 300,000). AID 2717; in the data active = inhibition above about 75%; tested in HMLE shEcad cells
UPR CHOP act – apoptotic UPR (CHOP) activation; CHO-CHOP luciferase reporter, luminescence; percent of tunicamycin response over DMSO baseline; activation, % at 10 µM; actives 0.34% (n = 330,000); AID 449763;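 active = at 10 µM dose, activation of 40% or more, normalized to positive control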
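measured by = luciferase luminescence | assay system = CHO-CHOP cells, stable luciferase reporter of PERK-eIF2a-CHOP signalling | amount = 500 reporter cells seeded per well | timing = 6 h compound exposure at 37 °C after overnight seeding | controls = positive tunicamycin 10 µg/mL, negative DMSO alone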
T cruzi inh – blocks replication of Trypanosoma cruzi | T. cruzi beta-gal in NIH3T3, luminescence, 90 h | inhibition, % (concentration not given with the values) | actives 1.4% (n = 300,000) | AID 1885;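 active = mean inhibition across valid replicates above about 55%, limit read from the data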;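 note: signal also drops with host cell toxicity which is not excluded here; higher percent means less beta-gal luminescence so fewer parasites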
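Assay system: NIH/3T3 host cells with β-galactosidase reporter T. cruzi; input: 5,000 host fibroblasts per well; compound: single 50 nL compound addition per well in DMSO; timing: ≥90 h infection period, 3 h prior cell attachment; measured by: GalScreen β-gal luminescence, detergent lysis, 60 min; evaluation: percent inhibition of parasite-derived β-gal signal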
Beta apoptosis – beta cell apoptosis inhibition; INS-1E cytokine-induced death, ATP luminescence, 48 h; percent of positive-control rescue, neutral wells zero; protection from apoptosis, % (no concentration beside the values); actives 0.8% (n = 300,000);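 active = Every replicate reaches about 75%, or at least half do and their mean reaches it too, limit read from the data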;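 note: higher means more ATP so stronger rescue from cytokine killing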
CHOP UPR conf – apoptotic UPR (CHOP) activation, confirmed; CHO-CHOP cells, CHOP-luciferase reporter luminescence; percent of tunicamycin response, DMSO as zero; activation, % at 10 µM; shares compounds with UPR CHOP act; actives 64% (n = 1,000); in the data active = activation above about 33%
XBP1 UPR conf – confirmation of adaptive unfolded protein response (XBP1) activators; shares compounds with XBP1 UPR activ; CHO-XBP1 IRE1-XBP1 luciferase reporter, luminescence; activation, % at 20 µM; actives 63% (n = 1,000); AID 485299;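 active = reporter signal at least 30% of the positive control's activation in two or more of four replicate wells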
Mdm2-MdmX conf – confirmation of human Mdm2/MdmX interaction inhibitors. shares compounds with Mdm2-MdmX inh. Mdm2-MdmX binding, luminescent assay. inhibition, % at 8 µM. actives 55% (n = 10,000). AID 489028; in the data active = inhibition above about 40%
Full FLuc ctr – inhibits full-length luciferase, flagging false Mdm2/MdmX hits | shares compounds with Mdm2-MdmX inh | SaOS-2 full-length luciferase counterscreen, luminescence | inhibition, % at 8 µM | actives 77% (n = 6,200) | AID 504607;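 active = mean inhibition at 8 µM reaching about 37%, which flags the compound as non-specific, limit read from the data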;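 note: p53-null SaOS-2 cells with luciferase driven by a doxycycline-inducible promoter; compound on cells about two nights before reading with doxycycline added after day one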
Each line names hits and unclear results; the compound was inactive in the other large screens (follow-up assays come after a bar, where shown). Rows were chosen to be rich in hits. Some 5% of all compounds tested hit in one or more screens of this group.

O=[N+]([O-])c1ccc(Sc2cccc3cccnc23)c([N+](=O)[O-])c1	Mdm2-MdmX inh 93, UPR CHOP act 256, Beta apoptosis 80 | CHOP UPR conf 158 | Mdm2-MdmX conf 86 | Full FLuc ctr 57
Cc1ccnn1CCC(=O)N1CCCC(Nc2ccc(F)c(F)c2)C1 (stereo not drawn)	none (no result: CSC inhib)
Cc1ccc(-c2nc(SCC(=O)Nc3cc(C)on3)c3c(=O)n(C)c(=O)n(C)c3n2)cc1	Mdm2-MdmX inh 77, UPR CHOP act 58 | CHOP UPR conf 104 | Mdm2-MdmX conf inactive
CCOc1cc(/C=C2\CN(CC)C/C(=C\c3ccc(O)c(OCC)c3)C2=O)ccc1O	Mdm2-MdmX inh 96, UPR CHOP act 78 (no result: CSC inhib, Beta apoptosis) | CHOP UPR conf 86 | Mdm2-MdmX conf 97 | Full FLuc ctr 57
Cc1cc(C)n(-c2nc(NCCCN(C)C)c3c4c(sc3n2)COC(C)(C)C4)n1	none
COc1ccc(-c2cc(-c3ccccc3)c(C#N)c(S(C)(=O)=O)n2)cc1	XBP1 UPR activ 45, Mdm2-MdmX inh 90, UPR CHOP act 103 | CHOP UPR conf 119 | XBP1 UPR conf 99 | Mdm2-MdmX conf inactive
c1ccc(CNc2nc(-c3cccs3)nc3ccccc23)nc1	none
COc1ccc(OC)c(N(CC(=O)NN=C2CCN(C)CC2)S(=O)(=O)c2ccccc2)c1	none (no result: Beta apoptosis)
O=C(NN1C(=O)c2ccccc2NC1c1ccco1)c1ccc([N+](=O)[O-])cc1 (stereo not drawn)	none
O=C(/C(=C\c1ccccc1)c1nc2ccccc2[nH]1)c1ccc(Cl)cc1	XBP1 UPR activ 53, Mdm2-MdmX inh 100, CSC inhib 79, UPR CHOP act 104 | CHOP UPR conf 267 | XBP1 UPR conf inactive | Mdm2-MdmX conf inactive
Cn1c(=O)c2c(SCC(=O)Nc3ccccc3F)nc(-c3ccccc3F)nc2n(C)c1=O	XBP1 UPR activ 355, Mdm2-MdmX inh 71, UPR CHOP act 55 | CHOP UPR conf 101 | XBP1 UPR conf 73 | Mdm2-MdmX conf inactive | Full FLuc ctr 61
CCc1ccc(NC(=O)CNS(=O)(=O)c2c(C)noc2C)cc1	none
O=C(/C(=C/c1ccc(Cl)cc1)c1nc2ccccc2[nH]1)c1cccs1	Mdm2-MdmX inh 81, CSC inhib 93, UPR CHOP act 87, T cruzi inh 59, Beta apoptosis 126 | CHOP UPR conf 85 | Mdm2-MdmX conf 100 | Full FLuc ctr 51
O=C(C#Cc1cccc([N+](=O)[O-])c1)c1ccccc1	Mdm2-MdmX inh 73, UPR CHOP act 134 | CHOP UPR conf 188 | Mdm2-MdmX conf 63 | Full FLuc ctr 52
COc1ccc(/C=C/c2ccc3cccc(O)c3n2)c(OC)c1OC	Mdm2-MdmX inh 100, UPR CHOP act 135 | CHOP UPR conf inactive | Mdm2-MdmX conf inactive
CC(C)c1ccc(N2C(=O)CC(Sc3nc4ccccc4o3)C2=O)cc1 (stereo not drawn)	Mdm2-MdmX inh 100, UPR CHOP act 199 (no result: Beta apoptosis) | CHOP UPR conf 95 | Mdm2-MdmX conf inactive
COc1cc(/C=C2\CC(C(C)(C)C)C/C(=C\c3cc(OC)c(OC)c(OC)c3)C2=O)cc(OC)c1OC (stereo not drawn)	XBP1 UPR activ 43, Mdm2-MdmX inh 97, CSC inhib 107, UPR CHOP act 126, Beta apoptosis 98 | CHOP UPR conf 112 | XBP1 UPR conf 41 | Mdm2-MdmX conf 99 | Full FLuc ctr 55
O=C(Nc1ccc(NC(=O)c2sc3ccccc3c2Cl)cc1Cl)c1ccco1	XBP1 UPR activ 342, Mdm2-MdmX inh 89, UPR CHOP act 63 | CHOP UPR conf 34 | XBP1 UPR conf 142 | Mdm2-MdmX conf inactive
Cc1ccc(C2CC(c3cccc(Cl)c3)n3nc(N)nc3N2)cc1 (stereo not drawn)	none
CCc1nnc(NC(=O)CSc2nc(-c3ccccc3)cc(-c3ccc(OC)cc3)c2C#N)s1	XBP1 UPR activ 58, Mdm2-MdmX inh 88, UPR CHOP act 93 | CHOP UPR conf 105 | XBP1 UPR conf inactive | Mdm2-MdmX conf inactive
COc1ccc(NC(=O)C(=O)N/N=C\c2ccc(CNC(=O)C(=O)Nc3ccc(C)c(C)c3)o2)c(OC)c1	XBP1 UPR activ 50, Mdm2-MdmX inh 92, UPR CHOP act 135 (no result: CSC inhib, Beta apoptosis) | CHOP UPR conf 41 | XBP1 UPR conf 52 | Mdm2-MdmX conf 46 | Full FLuc ctr 95
COc1ccccc1-c1nc(C(=O)NCC2CCCO2)cc2c1[nH]c1ccccc12 (stereo not drawn)	none (no result: Beta apoptosis)
CN(Cc1cccnc1)C(=O)c1cc(S(=O)(=O)Nc2ccccc2F)ccc1Cl	none (no result: CSC inhib, T cruzi inh, Beta apoptosis)
O=C(N/N=C/c1ccccn1)c1cc(-c2ccccc2)nc2ccccc12	Mdm2-MdmX inh 71, UPR CHOP act 133 | CHOP UPR conf 131 | Mdm2-MdmX conf inactive
COc1ccc(S(=O)(=O)N2CCCCCC2)cc1C(=O)OCc1cccc(OC)c1OC	none (no result: Beta apoptosis)
Nc1ccc2c(c1)C(=O)c1ccccc1-2	none
O=C(NCC1CCCO1)c1ccc(Br)s1 (stereo not drawn)	none
O=C(N/C(=C/c1cccc([N+](=O)[O-])c1)C(=O)N1CCOCC1)c1ccccc1Br	none
O=[N+]([O-])c1ccc(/C=C/c2ccc3cccc(O)c3n2)cc1	none
O=C(c1ccco1)N1CCN(C(=O)c2cc(-c3ccccc3)nc3ccccc23)CC1	none (no result: CSC inhib)
O=C(NCc1cccnc1)/C(=C/c1ccc(-c2cccc(Cl)c2)o1)S(=O)(=O)c1ccccc1	Mdm2-MdmX inh 99, CSC inhib 100, UPR CHOP act 83, Beta apoptosis 112 | CHOP UPR conf 114 | Mdm2-MdmX conf 100 | Full FLuc ctr 51
CCOC(=O)c1c(-c2cccs2)csc1NC(=O)COC(=O)c1c(C)noc1C	none
CC(C)(C)C(=O)Nc1ccc(N2CCCC2)cc1	none
COc1ccccc1-c1cc(C(F)(F)F)c(C#N)c(=O)[nH]1	none (no result: Beta apoptosis)
CCN(CC)c1ccc(C(=O)OCC(=O)Nc2cc3oc4ccccc4c3cc2OC)cc1	XBP1 UPR activ 178, Mdm2-MdmX inh 51, UPR CHOP act 55 (no result: CSC inhib) | CHOP UPR conf inactive | XBP1 UPR conf 121 | Mdm2-MdmX conf inactive
Oc1ccc2ccccc2c1N=Nc1ccccn1	Mdm2-MdmX inh 63, CSC inhib 105, UPR CHOP act 48, T cruzi inh 55, Beta apoptosis 95 | CHOP UPR conf 37 | Mdm2-MdmX conf 74 | Full FLuc ctr inactive
